An excerpt weighted towards active compounds, which were near 5.4% of everything screened.
CSC inhib – blocks cancer stem cells | cancer stem cell-like cells viability, luminescence | inhibition, % at 7.5 µM | actives 1.1% (n = 300,000); in the data active means inhibition above about 75%; tested in HMLE shEcad cells
T cruzi repl – blocks replication of Trypanosoma cruzi; AID 1885; actives 1.4% (n = 300,000); inhibition, % (concentration not given with the values); T. cruzi beta-gal in NIH3T3, luminescence, 90 h;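 active means mean inhibition across valid replicates above about 55%, limit read from the data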;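 further: signal also drops with host cell toxicity which is not excluded here; higher percent means less beta-gal luminescence so fewer parasites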
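Incubation – ≥90 h infection period, 3 h prior cell attachment · System – NIH/3T3 fibroblasts plus reporter T. cruzi · Doses – compound pinned at 50 nL/well, DMSO · Read-out basis – percent inhibition of parasite-derived β-gal signal · Signal – luminescent β-galactosidase signal after 60 min lysis · Also added – 5000 T. cruzi trypomastigotes/well · Medium – Low-serum DMEM with 2% FBS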
SKKanGAS inh – SKKanGAS growth inhibition. S. pyogenes SKKanGAS, kanamycin growth, BacTiter-Glo, 6 h. actives 1.3% (n = 300,000). inhibition, % at 7.5 µM;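 active means mean replicate score, as percent of positive control median, at least 50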;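 further: strain carries kanamycin resistance gene driven by streptokinase promoter and grows in 40 µg/ml kanamycin; loss of luminescence reflects streptokinase promoter inhibition or plain growth inhibition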
aSyn 5UTR inh – 5' untranslated region of α-synuclein, MLPCN primary screen. alpha-synuclein 5'UTR reporter, inhibitor activity. inhibition, % (tested at 7.5 µM). actives 0.82% (n = 300,000); in the data active means inhibition above about 60%;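 further: H4 neuroglioblastoma cells stably carrying SNCA 5'UTR luciferase fusion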
Mdm2 MdmX PPI – disrupts the human Mdm2-MdmX interaction; inhibition, % at 8 µM; SaOS-2 split-luciferase Mdm2/MdmX complementation, luminescence; AID 485346; actives 3% (n = 330,000); O15151+Q00987;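 active means inhibition of at least 50% at 8 µM in the primary screen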
Target sequence (O15151 whole entry, looked up): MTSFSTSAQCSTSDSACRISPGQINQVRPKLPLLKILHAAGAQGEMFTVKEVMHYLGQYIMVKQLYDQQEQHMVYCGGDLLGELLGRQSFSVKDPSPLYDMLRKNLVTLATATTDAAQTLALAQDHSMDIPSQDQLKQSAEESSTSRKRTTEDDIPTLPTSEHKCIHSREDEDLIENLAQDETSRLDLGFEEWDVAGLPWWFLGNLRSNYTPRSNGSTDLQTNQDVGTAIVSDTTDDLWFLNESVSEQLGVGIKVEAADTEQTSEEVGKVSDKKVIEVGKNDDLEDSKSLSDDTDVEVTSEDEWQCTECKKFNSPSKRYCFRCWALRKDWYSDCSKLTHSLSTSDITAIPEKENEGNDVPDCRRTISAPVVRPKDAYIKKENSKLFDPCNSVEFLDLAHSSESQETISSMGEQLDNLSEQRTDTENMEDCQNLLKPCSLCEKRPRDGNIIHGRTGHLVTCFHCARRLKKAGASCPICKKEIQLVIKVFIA
Target sequence (Q00987 whole entry, looked up): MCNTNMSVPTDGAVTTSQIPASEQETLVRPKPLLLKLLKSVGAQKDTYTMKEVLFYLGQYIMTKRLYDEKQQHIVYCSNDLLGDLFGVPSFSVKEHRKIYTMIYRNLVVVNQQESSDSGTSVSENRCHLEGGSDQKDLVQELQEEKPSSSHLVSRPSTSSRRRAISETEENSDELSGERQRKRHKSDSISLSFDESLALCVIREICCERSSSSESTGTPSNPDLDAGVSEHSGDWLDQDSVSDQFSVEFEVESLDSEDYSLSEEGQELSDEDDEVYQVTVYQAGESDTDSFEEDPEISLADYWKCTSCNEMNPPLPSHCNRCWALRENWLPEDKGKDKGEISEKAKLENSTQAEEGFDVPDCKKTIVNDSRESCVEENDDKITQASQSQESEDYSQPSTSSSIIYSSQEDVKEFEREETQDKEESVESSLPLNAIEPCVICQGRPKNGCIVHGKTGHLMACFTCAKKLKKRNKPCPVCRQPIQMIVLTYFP
Each line names hits and unclear results; the compound was inactive in the other large screens.

CCN(CC)CCN(C(=O)CN1C(=O)c2ccccc2C1=O)c1nc2cc3c(cc2s1)OCO3	T cruzi repl 57
O=C(CNCc1ccco1)Nc1ccc(Oc2ccccc2)cc1	none (no result: T cruzi repl, aSyn 5UTR inh)
Cc1cccc(C)c1OCc1nc2ccccc2c(=O)n1/N=C/c1c[nH]c2ccccc12	T cruzi repl 69
COc1ccc(-c2csc(Nc3ccc(S(N)(=O)=O)cc3)n2)cc1OC	aSyn 5UTR inh 62
O=C1NN(c2cccc(Br)c2)C(=O)/C1=C\c1ccc(O)cc1	CSC inhib 108
COc1ccc(OC)c(/C=N/NC(=O)c2cccc3ccccc23)c1	none
Cc1sc2nc(COC(=O)CNC(=O)c3ccc(C(C)(C)C)cc3)[nH]c(=O)c2c1C	none
COc1cnc(-c2ccccn2)nc1Oc1c(C)cccc1C	SKKanGAS inh 56.8
CC(C)CN(C(=O)COc1ccc(-c2nnco2)cc1)C1CCS(=O)(=O)C1 (centres undefined)	SKKanGAS inh 61
Cc1ccc(CS(=O)Cc2ccc(C(=O)NCCc3ccccc3)o2)cc1 (centres undefined)	none
Cc1cc(Cl)ccc1OC(C)C(=O)Nc1ccc(S(=O)(=O)Nc2cnc3ccccc3n2)cc1 (centres undefined)	SKKanGAS inh 67
COc1cc(C)c(N)cc1C(C)C	T cruzi repl 67
CN1CCc2c(sc(NC(=O)c3cc4cc([N+](=O)[O-])ccc4s3)c2C(N)=O)C1	T cruzi repl 69 (no result: CSC inhib, Mdm2 MdmX PPI)
CC(C)CN(C(=O)COC(=O)c1ccccc1NCc1ccco1)c1c(N)n(Cc2ccccc2)c(=O)[nH]c1=O	none
CCc1ccccc1NC(=O)C1=CN2CCS(=O)(=O)N=C2C=C1	none (no result: CSC inhib, T cruzi repl, SKKanGAS inh, aSyn 5UTR inh)
CC(C)(C)c1ccc(NC(=O)COc2ccc(-n3ccnc3)cc2)cc1	T cruzi repl 59
C=CCOC(=O)c1ccc(-n2cnc(C)n2)nc1	none
CCCCc1nnc(NC(=O)c2oc3ccccc3c2C)s1	none
Cc1ccc(C(=O)Nc2ncc([N+](=O)[O-])s2)cc1	aSyn 5UTR inh 69 (no result: Mdm2 MdmX PPI)
Cc1ccc(COc2ccc(Br)cc2/C=N/O)cc1	CSC inhib 78
N#Cc1cc([N+](=O)[O-])ccc1NC(=O)COC(=O)CN1C(=O)C2CCCCC2C1=O (centres undefined)	none (no result: T cruzi repl, SKKanGAS inh, aSyn 5UTR inh)
COc1ccccc1N(C(=O)c1snc(C(N)=O)c1N)C(C(=O)NC1CCCC1)c1ccc2ncccc2c1 (centres undefined)	none
O=S(=O)(NCc1nnc2c(C(F)(F)F)cc(Cl)cn12)c1ccccc1	SKKanGAS inh inconclusive
COc1ccc(C2C(C(=O)O)c3ccccc3C(=O)N2Cc2ccco2)cc1 (centres undefined)	none
Cc1cc(C(=O)N/N=C/c2cc([N+](=O)[O-])ccc2O)c2ccccc2n1	SKKanGAS inh 92
COc1ccc(C(CNc2ccc(S(C)(=O)=O)cc2[N+](=O)[O-])N(C)C)cc1OC (centres undefined)	none
Cc1cc(C)c2c3c(sc2n1)C1(CCSCC1)C(C#N)=C(N)O3	T cruzi repl 64
N#CC1=C(N)NC(SCc2ccccc2)=C(C#N)C12CCCC2	CSC inhib 78
Clc1ccc(CNCCCSc2ncccn2)cc1Cl	T cruzi repl 56
Clc1cccc(CNCCCSc2ncccn2)c1Cl	none
COc1ccc(Oc2nc(-c3ccccn3)ncc2OC)cc1	SKKanGAS inh 53.8
COc1ccc(C(=O)C2CCCN(Cc3cnc(N4CCOCC4)s3)C2)c(OC)c1 (centres undefined)	T cruzi repl 61
COc1ccc2nc(NC(=O)CSc3nnnn3C)sc2c1	none
COc1cc(NCCCCCCCN)c2ncccc2c1	none
COc1cnc(-c2ccccc2)nc1Oc1cccc(C)c1	none
CCC(CC)NC(=O)c1oc2ccccc2c1COc1ccccc1	SKKanGAS inh 52
O=C(NCC(=O)N1CCCC1)c1ccc(Cl)cc1	none
O=C(c1cnc2n(c1=O)CCS2)N1CCN(c2ccc([N+](=O)[O-])cc2)CC1	none
CCOC(=O)C1(CCOc2ccccc2)CCN(Cc2ccc(O)cc2)CC1	none (no result: CSC inhib)
CC(C)(CNCc1ccccc1)NS(=O)(=O)c1ccccc1	none (no result: T cruzi repl, SKKanGAS inh, aSyn 5UTR inh)
Cc1sc2cc3c(c(C(=O)c4ccccc4)[n+]2c1C)-c1cccc2cccc-3c12	T cruzi repl 74, SKKanGAS inh 55 (no result: Mdm2 MdmX PPI)
COc1ccc(Nc2nc(N3CCCC3)nc(N3CCCC3)n2)c(OC)c1	T cruzi repl inconclusive
CCOC(=O)C1(CCOc2ccccc2)CCN(Cc2cccc3nonc23)CC1	T cruzi repl 57
COc1cccc(-c2ncc3ccccc3c2COC(=O)c2ccc(C(C)(C)C)cc2)c1	none (no result: T cruzi repl, SKKanGAS inh, aSyn 5UTR inh)
CCCn1c2ccc(C)cc2c2n[nH]c(=S)nc21	none
CC(=O)c1c(C)[nH]c(C(=O)Nc2nc(C)cs2)c1C	aSyn 5UTR inh 86
Cc1sc(-n2c(C)cc(/C=C3\SC(=S)NC3=O)c2C)c(C#N)c1C	CSC inhib 78.8
CSc1ccccc1NC(=S)N/N=C/c1cccn1Cc1cccc(C)c1	T cruzi repl 65
O=C(OCc1c(-c2ccccc2)ncc2ccccc12)N1CCOCC1	none (no result: T cruzi repl, SKKanGAS inh, aSyn 5UTR inh)
COc1ccc(N2CCN(c3ncnc4c3nnn4Cc3ccccc3Cl)CC2)cc1	none
Cc1ccc(C(=O)N/N=C\c2ccccc2[N+](=O)[O-])cn1	none (no result: CSC inhib, Mdm2 MdmX PPI)
CC(C)(C)OC(=O)NCc1ccc(NC(=O)c2nc[nH]c2C(=O)NCCCCCCNC(=O)c2[nH]cnc2C(=O)Nc2ccc(CNC(=O)OC(C)(C)C)cc2)cc1	none (no result: T cruzi repl, SKKanGAS inh, aSyn 5UTR inh)
Cc1cc(C(F)(F)F)c2c(n1)sc1c(O)cc(=O)[nH]c12	SKKanGAS inh 50
O=C(Cc1ccc(Br)cc1)Nc1ncc([N+](=O)[O-])s1	T cruzi repl 60
CC(=O)N=c1sc2c3ccccc3ccc2n1C	T cruzi repl 66
COCC(CN1CCN(C2=NS(=O)(=O)c3ccccc32)CC1)OC(=O)c1ccc(OC)cc1 (centres undefined)	none
Cc1[nH]c2ccccc2c1/C=N/Nc1ccccc1[N+](=O)[O-]	CSC inhib 77, T cruzi repl 62
O=C(O)COc1ccccc1C(Nc1ccccn1)c1cc(Cl)c2cccnc2c1O (centres undefined)	none
O=C(Nc1cccc(-c2ccc(N3CCOCC3)nn2)c1)c1ccc(F)cc1F	none
CNC[C@@H]1Oc2ccc(NC(=O)Nc3cccc4ccccc34)cc2C(=O)N([C@@H](C)CO)C[C@@H]1C	none (no result: T cruzi repl, SKKanGAS inh, aSyn 5UTR inh)
O=C(Nc1nnc(-c2ccncc2)o1)c1ccc2ccccc2c1	SKKanGAS inh 78

Screening results deposited in PubChem by several laboratories.
